This note sets out measurements from ChEMBL document CHEMBL3751740, “New MKLP-2 inhibitors in the paprotrain series: Design, synthesis and biological evaluations” (Bioorg Med Chem, 2016).

Assay [1] concerns the target Centromere-associated protein E (Homo sapiens) (UniProt Q02224). Kind of assay: Inhibition of porcine brain microtubule-stimulated human recombinant GST-tagged CENP-E ATPase activity at 1 mM by microplate reader in presence of Mg2+ ATP relative to control. Summed up: (§1)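 Motor domain at 15 µM final, in 7.5 mM PIPES-NaOH pH 7.0 with […], 10 µM Taxol, ELIPA 1 and 2 reagents and 1.25 mg/mL microtubules. AMP-PNP, a slowly hydrolysable ATP analog and general ATPase inhibitor, tested at 1 mM. Reaction started with 1 mM Mg2+ATP at 22 °C and read kinetically at 360 nm. Run in triplicate.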

For assay [2], the target named is T1, Kinesin-1 heavy chain (Homo sapiens) (UniProt P33176).
T1 sequence (whole entry): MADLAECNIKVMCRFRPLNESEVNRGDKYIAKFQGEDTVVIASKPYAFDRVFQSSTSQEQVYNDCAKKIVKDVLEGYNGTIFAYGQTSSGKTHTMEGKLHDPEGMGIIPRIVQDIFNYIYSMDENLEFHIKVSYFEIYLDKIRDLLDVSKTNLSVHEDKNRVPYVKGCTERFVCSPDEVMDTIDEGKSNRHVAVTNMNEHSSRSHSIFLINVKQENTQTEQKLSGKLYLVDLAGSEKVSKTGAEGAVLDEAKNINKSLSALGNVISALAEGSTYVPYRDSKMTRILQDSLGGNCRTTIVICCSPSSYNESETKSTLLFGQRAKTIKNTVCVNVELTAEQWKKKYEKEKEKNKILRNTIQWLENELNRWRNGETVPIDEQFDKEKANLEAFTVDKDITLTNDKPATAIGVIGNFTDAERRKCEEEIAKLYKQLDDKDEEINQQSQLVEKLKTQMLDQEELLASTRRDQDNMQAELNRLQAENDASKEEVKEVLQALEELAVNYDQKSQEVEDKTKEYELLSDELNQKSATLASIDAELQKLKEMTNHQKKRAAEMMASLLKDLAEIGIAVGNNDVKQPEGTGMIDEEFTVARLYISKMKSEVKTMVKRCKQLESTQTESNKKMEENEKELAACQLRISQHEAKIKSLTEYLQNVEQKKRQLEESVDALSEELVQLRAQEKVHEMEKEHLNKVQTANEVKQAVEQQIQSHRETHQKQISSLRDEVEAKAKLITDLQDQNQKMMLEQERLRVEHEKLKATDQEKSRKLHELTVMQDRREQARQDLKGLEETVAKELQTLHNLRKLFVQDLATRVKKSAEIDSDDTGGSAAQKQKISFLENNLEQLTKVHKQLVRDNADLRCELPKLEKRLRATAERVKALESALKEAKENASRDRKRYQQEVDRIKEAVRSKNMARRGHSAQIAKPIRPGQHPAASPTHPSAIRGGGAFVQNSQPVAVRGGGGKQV
In words: Inhibition of porcine brain microtubule-stimulated human recombinant GST-tagged Kif5B ATPase activity at 1 mM by microplate reader in presence of Mg2+ ATP relative to control. Summed up:
as §1

Assay [3] addresses T2, Kinesin-like protein KIFC3 (Homo sapiens) (UniProt Q9BVG8).
T2 sequence (whole entry): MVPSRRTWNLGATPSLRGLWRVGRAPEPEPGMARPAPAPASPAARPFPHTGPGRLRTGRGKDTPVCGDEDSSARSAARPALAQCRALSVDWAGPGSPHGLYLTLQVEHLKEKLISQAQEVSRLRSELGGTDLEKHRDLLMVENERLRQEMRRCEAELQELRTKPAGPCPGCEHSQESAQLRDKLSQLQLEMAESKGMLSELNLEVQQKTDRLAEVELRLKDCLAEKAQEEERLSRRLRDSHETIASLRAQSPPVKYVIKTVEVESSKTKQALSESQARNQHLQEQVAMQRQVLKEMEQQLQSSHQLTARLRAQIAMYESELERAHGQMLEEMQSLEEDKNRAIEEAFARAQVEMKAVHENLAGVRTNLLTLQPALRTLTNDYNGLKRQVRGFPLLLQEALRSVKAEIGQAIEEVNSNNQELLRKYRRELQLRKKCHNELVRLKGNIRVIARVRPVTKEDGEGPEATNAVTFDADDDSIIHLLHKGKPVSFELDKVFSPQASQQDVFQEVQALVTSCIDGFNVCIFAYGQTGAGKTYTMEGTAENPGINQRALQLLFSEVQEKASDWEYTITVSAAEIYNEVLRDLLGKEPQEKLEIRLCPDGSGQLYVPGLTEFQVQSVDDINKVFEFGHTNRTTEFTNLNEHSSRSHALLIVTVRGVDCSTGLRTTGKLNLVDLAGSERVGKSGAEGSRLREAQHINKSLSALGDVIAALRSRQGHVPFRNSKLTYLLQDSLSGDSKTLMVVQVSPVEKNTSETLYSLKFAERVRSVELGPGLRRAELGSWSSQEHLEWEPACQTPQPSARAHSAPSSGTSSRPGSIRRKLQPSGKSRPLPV
In words: Inhibition of porcine brain microtubule-stimulated human recombinant GST-tagged KIFC3 ATPase activity at 1 mM by microplate reader in presence of Mg2+ ATP relative to control. The method, boiled down:
as §1

For a further assay, the system named is NCI-H460. Kind of assay: Growth inhibition of human NCI-H460 cells incubated for 4 days by WST-1 assay. In kind it is functional. The note with it: NCI-H460, 96 h. The method, boiled down: (§2)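 Cells were kept at 37 °C under 5% CO2 and plated on day 0 at 500–5000 cells/well. On day 1 they received ten concentrations from 0.0025 to 50 µM (final), in triplicate. On day 4 WST-1 was added, followed by 30 min–4 h incubation and absorbance at 450 nm. GI50 is the concentration killing 50% of cells.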
On the technique in general: Tetrazolium dyes change colour on reduction, which living cells bring about.

The nature of assay [4]: Growth inhibition of human MIAPaCa2 cells incubated for 4 days by WST-1 assay. Particulars: MIA PaCa-2, 96 h. In kind it is functional. Summed up:
as §2

Structures are written as SMILES.

Chain of Centromere-associated protein E (Homo sapiens) (Q02224 whole entry, the tested form may be a part): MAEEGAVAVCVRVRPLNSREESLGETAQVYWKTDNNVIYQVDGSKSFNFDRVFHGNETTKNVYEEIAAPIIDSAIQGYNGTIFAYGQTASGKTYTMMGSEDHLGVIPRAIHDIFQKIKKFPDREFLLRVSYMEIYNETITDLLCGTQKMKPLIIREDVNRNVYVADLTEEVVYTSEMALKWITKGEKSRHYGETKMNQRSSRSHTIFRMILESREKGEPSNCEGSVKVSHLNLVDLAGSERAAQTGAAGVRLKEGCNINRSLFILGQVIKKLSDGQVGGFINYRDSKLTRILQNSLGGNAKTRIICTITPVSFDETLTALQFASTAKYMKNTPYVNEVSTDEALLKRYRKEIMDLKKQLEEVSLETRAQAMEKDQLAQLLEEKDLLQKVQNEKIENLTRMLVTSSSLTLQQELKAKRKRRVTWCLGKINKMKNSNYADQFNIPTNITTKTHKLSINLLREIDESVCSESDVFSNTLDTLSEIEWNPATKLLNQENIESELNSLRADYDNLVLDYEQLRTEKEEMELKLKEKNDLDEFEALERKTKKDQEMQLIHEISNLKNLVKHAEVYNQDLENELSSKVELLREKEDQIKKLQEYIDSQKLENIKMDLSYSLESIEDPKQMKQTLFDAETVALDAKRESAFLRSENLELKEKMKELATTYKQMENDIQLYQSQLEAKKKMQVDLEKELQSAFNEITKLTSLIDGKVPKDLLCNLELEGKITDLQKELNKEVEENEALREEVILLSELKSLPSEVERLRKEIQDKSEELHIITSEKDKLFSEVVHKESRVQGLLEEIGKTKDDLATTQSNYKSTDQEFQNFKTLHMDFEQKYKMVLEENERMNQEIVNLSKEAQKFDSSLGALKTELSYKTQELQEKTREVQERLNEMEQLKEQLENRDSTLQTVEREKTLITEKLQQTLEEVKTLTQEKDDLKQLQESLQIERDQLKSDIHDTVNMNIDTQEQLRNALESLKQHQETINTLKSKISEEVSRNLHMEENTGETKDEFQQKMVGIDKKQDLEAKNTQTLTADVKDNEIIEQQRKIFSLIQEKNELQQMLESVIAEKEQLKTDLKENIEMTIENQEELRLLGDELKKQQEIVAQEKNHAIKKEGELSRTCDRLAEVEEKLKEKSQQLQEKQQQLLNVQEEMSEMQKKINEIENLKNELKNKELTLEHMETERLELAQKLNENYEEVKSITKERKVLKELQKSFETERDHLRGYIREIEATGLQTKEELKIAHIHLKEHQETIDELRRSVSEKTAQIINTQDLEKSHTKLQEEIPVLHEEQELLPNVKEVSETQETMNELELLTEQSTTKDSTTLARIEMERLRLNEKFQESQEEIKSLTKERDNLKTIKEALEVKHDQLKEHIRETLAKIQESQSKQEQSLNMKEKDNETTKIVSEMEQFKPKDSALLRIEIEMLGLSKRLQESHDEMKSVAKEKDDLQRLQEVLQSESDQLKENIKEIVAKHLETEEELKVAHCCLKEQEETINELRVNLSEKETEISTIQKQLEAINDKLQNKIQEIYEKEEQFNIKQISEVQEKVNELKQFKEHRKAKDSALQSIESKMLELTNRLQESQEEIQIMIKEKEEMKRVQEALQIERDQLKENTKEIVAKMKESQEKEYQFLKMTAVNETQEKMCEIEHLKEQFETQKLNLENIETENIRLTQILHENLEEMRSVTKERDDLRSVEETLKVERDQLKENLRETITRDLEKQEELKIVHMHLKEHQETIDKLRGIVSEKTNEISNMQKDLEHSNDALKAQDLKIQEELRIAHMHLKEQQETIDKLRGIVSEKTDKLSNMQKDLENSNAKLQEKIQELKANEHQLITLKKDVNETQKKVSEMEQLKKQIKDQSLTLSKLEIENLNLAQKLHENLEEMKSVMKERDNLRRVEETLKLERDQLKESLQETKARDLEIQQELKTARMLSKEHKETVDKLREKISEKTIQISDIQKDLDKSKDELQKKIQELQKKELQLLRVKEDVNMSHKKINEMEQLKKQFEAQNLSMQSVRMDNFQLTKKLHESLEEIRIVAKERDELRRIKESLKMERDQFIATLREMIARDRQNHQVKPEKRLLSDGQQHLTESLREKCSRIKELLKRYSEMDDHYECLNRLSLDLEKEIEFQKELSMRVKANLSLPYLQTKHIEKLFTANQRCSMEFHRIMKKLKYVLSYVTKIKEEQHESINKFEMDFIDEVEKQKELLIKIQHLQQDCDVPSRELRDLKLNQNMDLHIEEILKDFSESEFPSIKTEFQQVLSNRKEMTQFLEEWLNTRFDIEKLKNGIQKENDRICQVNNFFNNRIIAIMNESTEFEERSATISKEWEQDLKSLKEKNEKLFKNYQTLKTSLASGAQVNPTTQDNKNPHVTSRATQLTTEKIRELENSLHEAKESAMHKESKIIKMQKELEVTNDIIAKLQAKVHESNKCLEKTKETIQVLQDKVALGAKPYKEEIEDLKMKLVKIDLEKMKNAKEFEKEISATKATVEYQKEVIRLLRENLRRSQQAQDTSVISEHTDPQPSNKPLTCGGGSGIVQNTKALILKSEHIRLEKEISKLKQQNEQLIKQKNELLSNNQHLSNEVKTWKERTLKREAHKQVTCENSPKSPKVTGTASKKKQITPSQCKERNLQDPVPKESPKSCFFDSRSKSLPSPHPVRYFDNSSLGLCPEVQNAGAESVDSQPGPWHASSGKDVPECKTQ

On to `Nc1ncnc2c1ncn2[C@@H]1O[C@H](COP(=O)(O)OP(=O)(O)NP(=O)(O)O)[C@@H](O)[C@H]1O`, for which the inhibition in assay [1], in assay [2] and in assay [3] was more than 30% each time.
Consider `COc1ccc2[nH]cc(/C(C#N)=C/c3cccnc3)c2c1`, for which the GI50 (usually the concentration giving 50% growth inhibition) turned out to be 8.2 µM with NCI-H460 and 5.5 µM in assay [4].
